Assay results: publication PMC9293090 (Journal of Neurochemistry, 2021)

How the values were obtained:
GCS [1] = target: T1, GCS (Homo sapiens, UniProt Q16739); experiment: Steady-state kinetic GCS competition experiment; format: biochemical; conditions: for K m / V max: for UDP-glucose, fixed ceramide 7.4 μM; for inhibition mode of GCS against UDP-glucose: various UDP-glucose concentrations; for inhibition mode of GCS against ceramide: various ceramide concentrations
T1 sequence (Q16739 1-394): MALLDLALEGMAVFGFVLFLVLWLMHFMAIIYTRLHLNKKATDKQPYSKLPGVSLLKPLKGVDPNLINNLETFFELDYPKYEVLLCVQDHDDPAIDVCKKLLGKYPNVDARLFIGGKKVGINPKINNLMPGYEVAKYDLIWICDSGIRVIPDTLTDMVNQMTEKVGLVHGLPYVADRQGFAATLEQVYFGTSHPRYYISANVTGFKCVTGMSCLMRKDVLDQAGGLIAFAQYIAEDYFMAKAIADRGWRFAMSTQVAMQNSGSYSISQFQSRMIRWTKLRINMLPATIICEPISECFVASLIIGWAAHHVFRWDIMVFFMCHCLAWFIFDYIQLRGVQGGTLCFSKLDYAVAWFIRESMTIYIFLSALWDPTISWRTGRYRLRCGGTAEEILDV

GCS [2] = target: T1, GCS; experiment: Affinity selection mass spectrometry; format: binding
Procedure, shortened: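 Compound at various concentrations was incubated 60 min at 20-25°C with 10 μg/ml GCS-expressing microsomal protein in 20 mM Tris–HCl pH 7.5, 1 mM DTT, 0.01% Tween20, plus 200 μM UDP-glucose, 70 μM C8-ceramide, or neither. Bound and free compound were separated by […] through Sephadex G50-Fine. The eluent was denatured with 70% acetonitrile, and compound was quantified by LC/MS. Specific binding = counts with GCS minus counts without GCS.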

GlcSph = conditions: clinical trial, therapeutic dose; ref Mistry et al., 2017; cited from earlier work
GlcCer = conditions: ref Larsen et al., 2012; cited from earlier work
[3] = presence of UDP-glucose (200 μM)

Structure (SMILES) | K m (GCS [1]) | V max (GCS [1]) | inhibition mode of GCS against UDP-glucose (GCS [1]) | inhibition mode of GCS against ceramide (GCS [1]) | binding to GCS by AS-MS (GCS [2]; absence of UDP-glucose) | binding to GCS by AS-MS (GCS [2]; [3]) | reduction of GlcSph concentration in the plasma (GlcSph) | effect on the GlcCer level in the brain (GlcCer)
CC(C)(NC(=O)O[C@@H]1CN2CCC1CC2)c1csc(-c2ccc(F)cc2)n1 [Venglustat] | 2.53 ± 0.09 µM | 38.58 ± 0.32 µmol/min | uncompetitive | noncompetitive | not detected | bind GCS |  | 
CCCCCCCC(=O)N[C@H](CN1CCCC1)[C@H](O)c1ccc2c(c1)OCCO2 [Eliglustat] | 2.37 ± 0.11 µM | 37.60 ± 0.45 µmol/min | uncompetitive | noncompetitive | not detected | bind GCS | 40% | no significant effect
